# According to ChEMBL document CHEMBL4316599, “Synthesis, in vitro and in vivo biological evaluation of substituted 3-(5-imidazo[2,1-b]thiazolylmethylene)-2-indolinones as new potent anticancer agents” (Eur J Med Chem, 2019):
# Activity calls are given as the source filed them. The calls are words filed in the database; no cut-off is given here.
# How the values were obtained:
# A549 = assay: Cell cycle arrest in human A549 cells assessed as accumulation of cells at G2/M phase after 24 hrs by propidium iodide staining-based flow cytometric analysis; type: functional
# How it was run: (§1)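 Cells exposed to a range of concentrations for 24 h (HeLa at 5×10^5 cells), then fixed in ice-cold 70% ethanol. Lysis buffer with RNase A and 0.1% Triton X-100 was applied before PI staining. DNA content was read by flow cytometry and G1/S/G2/M fractions taken from DNA histograms. Mean ± SEM of two independent experiments.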
# HT-29 = assay: Cell cycle arrest in human HT-29 cells assessed as reduction in accumulation of cells at G1 phase up to 1000 nM after 24 hrs by propidium iodide staining-based flow cytometric analysis; type: functional; how it was run: as §1
smiles,measurement,setting,value
O=C1Nc2c(ccc3ccccc23)C1=Cc1c(-c2ccncc2)nc2sccn12,Activity,A549,Dose-dependent effect
same,Activity,HT-29,Active
